Reference: ChEMBL document CHEMBL1221390, “Withaferin A, a cytotoxic steroid from Vassobia breviflora, induces apoptosis in human head and neck squamous cell carcinoma” (J Nat Prod, 2010)
Active and inactive are the calls of the source. The calls are words filed in the database; no cut-off is given here.

Key:
[1] = biological target: RAC-alpha serine/threonine-protein kinase (Homo sapiens) (UniProt P31749); experiment: Inhibition of Akt in human MDA1986 cells assessed as decrease in total protein level at 0.1 to 5 uM after 24 hrs by Western blot analysis; format: cell-based
Sequence of RAC-alpha serine/threonine-protein kinase (Homo sapiens) (P31749 whole entry): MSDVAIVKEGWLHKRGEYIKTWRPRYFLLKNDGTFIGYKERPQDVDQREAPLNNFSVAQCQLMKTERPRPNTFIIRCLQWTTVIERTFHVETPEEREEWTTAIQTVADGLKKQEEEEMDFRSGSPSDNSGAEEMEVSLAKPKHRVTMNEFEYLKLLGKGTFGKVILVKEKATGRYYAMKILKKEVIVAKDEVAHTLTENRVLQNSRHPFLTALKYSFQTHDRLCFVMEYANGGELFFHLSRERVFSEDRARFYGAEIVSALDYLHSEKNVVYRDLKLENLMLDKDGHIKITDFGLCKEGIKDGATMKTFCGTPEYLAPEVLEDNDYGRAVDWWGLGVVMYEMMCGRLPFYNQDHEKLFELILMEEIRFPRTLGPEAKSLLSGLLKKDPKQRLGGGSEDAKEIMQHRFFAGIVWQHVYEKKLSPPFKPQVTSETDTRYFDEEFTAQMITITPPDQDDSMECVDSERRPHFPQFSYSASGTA
Method in brief: (§1)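 Increasing concentrations for 24 h. NP-40 lysates (with NaF and orthovanadate) cleared at 14,000 × g, equal protein separated by SDS-PAGE and blotted. Probed for phospho-Akt (Ser473), total Akt, phospho-ERK1/2 and total ERK; β-actin loading control. Primary antibody overnight at 4 °C, HRP secondary 1 h.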

[2] = biological target: RAC-alpha serine/threonine-protein kinase (Homo sapiens) (UniProt P31749); experiment: Inhibition of Akt in human JMAR cells assessed as decrease in total protein level at 0.1 to 5 uM after 24 hrs by Western blot analysis; format: cell-based; method in brief: as §1
[3] = biological target: RAC-alpha serine/threonine-protein kinase (Homo sapiens) (UniProt P31749); experiment: Inhibition of Akt in human UM-SCC2 cells assessed as decrease in total protein level at 0.1 to 5 uM after 24 hrs by Western blot analysis; format: cell-based; method in brief: as §1
[4] = biological target: RAC-alpha serine/threonine-protein kinase (Homo sapiens) (UniProt P31749); experiment: Inhibition of Akt in human JHU011 cells assessed as decrease in total protein level at 0.1 to 5 uM after 24 hrs by Western blot analysis; format: cell-based; method in brief: as §1
[5] = biological target: T1, Mitogen-activated protein kinase; ERK1/ERK2 (Homo sapiens) (UniProt P27361+P28482); experiment: Inhibition of ERK1/2 phosphorylation in human JHU011 cells at 0.1 to 5 uM after 24 hrs by Western blot analysis; format: cell-based; method in brief: as §1
T1 sequence (P27361 whole entry, looked up): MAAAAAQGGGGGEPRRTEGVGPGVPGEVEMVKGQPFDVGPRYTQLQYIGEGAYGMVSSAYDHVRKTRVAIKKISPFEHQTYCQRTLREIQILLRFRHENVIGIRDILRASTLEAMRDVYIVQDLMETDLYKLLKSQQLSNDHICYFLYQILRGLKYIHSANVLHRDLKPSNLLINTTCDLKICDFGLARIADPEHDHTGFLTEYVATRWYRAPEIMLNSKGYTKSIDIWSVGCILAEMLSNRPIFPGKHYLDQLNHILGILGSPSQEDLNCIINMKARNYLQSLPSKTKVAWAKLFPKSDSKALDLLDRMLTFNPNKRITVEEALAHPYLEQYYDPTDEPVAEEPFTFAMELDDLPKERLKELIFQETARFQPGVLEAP
T1 sequence (P28482 whole entry, looked up): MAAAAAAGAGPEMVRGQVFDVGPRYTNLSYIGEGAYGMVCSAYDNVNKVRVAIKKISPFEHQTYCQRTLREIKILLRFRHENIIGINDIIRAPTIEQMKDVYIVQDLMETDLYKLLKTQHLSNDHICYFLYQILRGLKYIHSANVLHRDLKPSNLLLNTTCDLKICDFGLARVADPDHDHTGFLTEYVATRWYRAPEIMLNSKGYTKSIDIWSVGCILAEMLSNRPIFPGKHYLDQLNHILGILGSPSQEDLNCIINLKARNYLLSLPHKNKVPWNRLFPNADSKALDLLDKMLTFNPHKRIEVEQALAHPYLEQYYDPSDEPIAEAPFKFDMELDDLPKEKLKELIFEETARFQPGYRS

[6] = biological target: T1, Mitogen-activated protein kinase; ERK1/ERK2 (Homo sapiens); experiment: Inhibition of ERK1/2 phosphorylation in human JMAR cells at 0.1 to 5 uM after 24 hrs by Western blot analysis; format: cell-based; method in brief: as §1
[7] = biological target: T1, Mitogen-activated protein kinase; ERK1/ERK2 (Homo sapiens); experiment: Inhibition of ERK1/2 phosphorylation in human MDA1986 cells at 0.1 to 5 uM after 24 hrs by Western blot analysis; format: cell-based; method in brief: as §1
[8] = biological target: T1, Mitogen-activated protein kinase; ERK1/ERK2 (Homo sapiens); experiment: Inhibition of ERK1/2 phosphorylation in human UM-SCC2 cells at 0.1 to 5 uM after 24 hrs by Western blot analysis; format: cell-based; method in brief: as §1
[9] = biological target: T1, Mitogen-activated protein kinase; ERK1/ERK2 (Homo sapiens); experiment: Inhibition of ERK1/2 phosphorylation in human JHU011 cells assessed as effect on total protein level at 0.1 to 5 uM after 24 hrs by Western blot analysis; format: cell-based; method in brief: as §1
[10] = biological target: T1, Mitogen-activated protein kinase; ERK1/ERK2 (Homo sapiens); experiment: Inhibition of ERK1/2 phosphorylation in human UM-SCC2 cells assessed as effect on total protein level at 0.1 to 5 uM after 24 hrs by Western blot analysis; format: cell-based; method in brief: as §1
[11] = biological target: T1, Mitogen-activated protein kinase; ERK1/ERK2 (Homo sapiens); experiment: Inhibition of ERK1/2 phosphorylation in human JMAR cells assessed as effect on total protein level at 0.1 to 5 uM after 24 hrs by Western blot analysis; format: cell-based; method in brief: as §1
[12] = biological target: T1, Mitogen-activated protein kinase; ERK1/ERK2 (Homo sapiens); experiment: Inhibition of ERK1/2 phosphorylation in human MDA1986 cells assessed as effect on total protein level at 0.1 to 5 uM after 24 hrs by Western blot analysis; format: cell-based; method in brief: as §1
Homo sapiens [13] = species on record: Homo sapiens; experiment: Induction of apoptosis in human MDA1986 cells assessed as increase in early apoptotic cells at 5 uM after 24 hrs by FITC-conjugated annexin V and propidium iodide staining-based flow cytometry; format: functional, cell-based
Method in brief: (§2)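 Cells given 5.0 μM for 24 h, harvested, and co-stained at 1×10⁶ cells/mL with annexin V-FITC and PI. Annexin binding buffer added before flow cytometry. Annexin V only scored as early apoptosis, annexin V+PI as late apoptosis, PI only as necrosis. Triplicate; t-test.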

Homo sapiens [14] = species on record: Homo sapiens; experiment: Induction of apoptosis in human MDA1986 cells assessed as increase in late apoptotic cells at 5 uM after 24 hrs by FITC-conjugated annexin V and propidium iodide staining-based flow cytometry; format: functional, cell-based; method in brief: as §2
MDA1986 = experiment: Induction of apoptosis in human MDA1986 cells assessed as increase in non-viable necrotic cells at 5 uM after 24 hrs by FITC-conjugated annexin V and propidium iodide staining-based flow cytometry; format: functional, cell-based; method in brief: as §2
[15] = Cytotoxicity against human UM-SCC2 cells after 72 hrs by MTS assay; format: functional, cell-based; conditions: UM-SCC2, 72 h
Method in brief: (§3)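 Seeded at 2×10³ cells/well, left 24 h, then exposed to serial dilutions in medium (from DMSO stock; vehicle controls <0.1% DMSO v/v) for 72 h. MTS added, 3 h at 37 °C, 5% CO₂, absorbance 490 nm. Viability expressed relative to medium-only control; IC50 read from viability–concentration curves. Triplicate; cisplatin positive control.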

[16] = Cytotoxicity against human MDA1986 cells after 72 hrs by MTS assay; format: functional, cell-based; conditions: MDA1986, 72 h
Method in brief: (§4)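 Cells seeded at 2×10³ per well, grown 24 h, then given serial concentrations (DMSO stock diluted in medium; vehicle controls <0.1% v/v DMSO) for 72 h. MTS added, 3 h at 37 °C, 5% CO₂, absorbance at 490 nm. Viability as fraction of medium-only control; IC50 from viability–concentration curves; triplicate, means of three independent experiments. Cisplatin positive control.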

[17] = Cytotoxicity against human JMAR cells after 72 hrs by MTS assay; format: functional, cell-based; method in brief: as §4
[18] = Cytotoxicity against human JHU011 cells after 72 hrs by MTS assay; format: functional, cell-based; conditions: JHU011, 72 h; method in brief: as §3
[19] = Induction of cell cycle arrest in human JMAR cells assessed as accumulation at G2/M phase at 3 uM after 24 hrs by flow cytometry; format: functional
Method in brief: (§5)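 Treated 24 h with 3.0 μM or DMSO vehicle. Cells trypsinized; 1×10⁶ washed in 0.9% NaCl and fixed 30 min at room temperature in cold 70% ethanol/0.9% NaCl. Stained with PI (50 μg/mL in PBS) 30 min, then DNase-free RNase (1 mg/mL) 30 min. Phase distribution (sub-G0, G0/G1, S, G2/M) by flow cytometry.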

[20] = Induction of cell cycle arrest in human MDA1986 cells assessed as accumulation at G2/M phase at 3 uM after 24 hrs by flow cytometry; format: functional; method in brief: as §5
[21] = Induction of cell cycle arrest in human UM-SCC2 cells assessed as accumulation at G2/M phase at 3 uM after 24 hrs by flow cytometry; format: functional; method in brief: as §5
[22] = Induction of cell cycle arrest in human JHU011 cells assessed as accumulation at G2/M phase at 3 uM after 24 hrs by flow cytometry; format: functional; method in brief: as §5

CC1=C(CO)C(=O)O[C@@H]([C@@H](C)[C@H]2CC[C@H]3[C@@H]4C[C@H]5O[C@]56[C@@H](O)C=CC(=O)[C@]6(C)[C@H]4CC[C@]23C)C1 [WITHAFERIN A]
inhibition [1]: Active | inhibition [2]: Active | inhibition [3]: Active | inhibition [4]: Active | inhibition [5]: inactive | inhibition [6]: inactive | inhibition [7]: inactive | inhibition [8]: Active | inhibition [9]: inactive | inhibition [10]: inactive | inhibition [11]: inactive | inhibition [12]: inactive | Activity (Homo sapiens [13]): inactive | Activity (Homo sapiens [14]): inactive | Activity (MDA1986): inactive | IC50 [15]: 0.5 µM | IC50 [16]: 0.8 µM | IC50 [17]: 2 µM | IC50 [18]: 2.2 µM | Activity [19]: 42% | Activity [20]: 49% | Activity [21]: 36% | Activity [22]: 34%
